Measured values reported in ChEMBL document CHEMBL4477243, “Discovery and SAR of a novel series of potent, CNS penetrant M4 PAMs based on a non-enolizable ketone core: Challenges in disposition” (Bioorg Med Chem Lett, 2016).

What was measured:
[1] = molecular target: T1, Muscarinic acetylcholine receptor M4 (Rattus norvegicus, UniProt P08485); assay: Positive allosteric modulation activity at rat M4 receptor expressed in CHO cells co-expressing Gqi5 protein assessed as potentiation of EC20 acetyl choline-induced response by calcium mobilization assay; type: functional, cell-based; conditions: read-out: EC50
T1 sequence (P08485 whole entry): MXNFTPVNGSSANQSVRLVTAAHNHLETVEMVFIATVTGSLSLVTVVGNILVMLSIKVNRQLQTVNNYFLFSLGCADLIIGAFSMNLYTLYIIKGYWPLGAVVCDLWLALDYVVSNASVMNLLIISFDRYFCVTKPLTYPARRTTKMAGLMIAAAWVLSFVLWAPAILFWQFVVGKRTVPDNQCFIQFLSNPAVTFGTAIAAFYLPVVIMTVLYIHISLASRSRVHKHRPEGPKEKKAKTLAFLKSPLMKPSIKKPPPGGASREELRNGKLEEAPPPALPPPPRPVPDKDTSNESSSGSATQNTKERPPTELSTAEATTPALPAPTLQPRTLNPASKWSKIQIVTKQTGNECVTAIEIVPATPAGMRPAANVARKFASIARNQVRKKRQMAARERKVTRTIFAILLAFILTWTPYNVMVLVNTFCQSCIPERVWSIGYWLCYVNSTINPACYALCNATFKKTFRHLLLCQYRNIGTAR
Summary of the method: (§1)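 Calcium mobilization in CHO cells stably co-expressing human or rat M4 with the chimeric Gqi5 protein. Test compound given with a fixed EC20 concentration of acetylcholine. Potency reported as EC50; efficacy as % of the acetylcholine maximum. Means of three independent experiments, each in triplicate.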

[2] = molecular target: T2, Muscarinic acetylcholine receptor M4 (Homo sapiens, UniProt P08173); assay: Positive allosteric modulation activity at human M4 receptor expressed in CHO cells co-expressing Gqi5 protein assessed as potentiation of EC20 acetyl choline-induced response by calcium mobilization assay; type: functional, cell-based; summary of the method: as §1
T2 sequence (P08173 whole entry): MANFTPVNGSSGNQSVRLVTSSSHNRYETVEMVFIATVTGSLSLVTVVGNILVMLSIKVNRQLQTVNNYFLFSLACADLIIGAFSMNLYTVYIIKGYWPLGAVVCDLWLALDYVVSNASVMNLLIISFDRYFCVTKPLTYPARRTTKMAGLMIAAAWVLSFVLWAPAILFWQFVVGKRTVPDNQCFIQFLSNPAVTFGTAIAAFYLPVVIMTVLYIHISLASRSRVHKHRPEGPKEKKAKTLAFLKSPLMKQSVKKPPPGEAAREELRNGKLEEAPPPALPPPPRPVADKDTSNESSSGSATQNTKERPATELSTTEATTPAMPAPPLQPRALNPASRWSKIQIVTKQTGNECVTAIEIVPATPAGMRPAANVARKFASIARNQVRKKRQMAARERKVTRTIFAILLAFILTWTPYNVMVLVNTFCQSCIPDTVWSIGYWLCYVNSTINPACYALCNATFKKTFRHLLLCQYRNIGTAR

[3] = Fraction unbound in human plasma; type: ADME, cell-free
Summary of the method: (§2)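 Plasma protein binding, reported as fraction unbound in rat and human plasma. Single experiment (n=1) run in triplicate.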

[4] = molecular target: T3, Muscarinic acetylcholine receptor M4 (Rattus norvegicus) (UniProt P08485); assay: Positive allosteric modulation activity at rat M4 receptor expressed in CHO cells co-expressing Gqi5 protein assessed as potentiation of EC20 acetyl choline-induced response by calcium mobilization assay relative to acetylcholine; type: functional, cell-based; summary of the method: as §1
T3 sequence (whole entry): T1 sequence (P08485 whole entry)

[5] = Ratio of drug level in Sprague-Dawley rat brain to plasma at 0.2 to 0.25 mg/kg, iv administered as cassette dose measured 0.25 hrs post dose; type: ADME, organism-based; conditions: brain and plasma
Summary of the method: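 Male Sprague-Dawley rats (n=1) received an IV cassette dose of 0.20-0.25 mg/kg. Brain and plasma sampled 0.25 hr post-administration. Total brain:plasma partition coefficient (Kp) measured; unbound coefficient (Kp,uu) calculated.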

Cytochrome P450 = assay: Inhibition of Cytochrome P450 (unknown origin); type: ADME, protein assay; conditions: human
[6] = molecular target: T4, Muscarinic acetylcholine receptor M4 (Homo sapiens) (UniProt P08173); assay: Positive allosteric modulation activity at human M4 receptor expressed in CHO cells co-expressing Gqi5 protein assessed as potentiation of EC20 acetyl choline-induced response by calcium mobilization assay relative to acetylcholine; type: functional, cell-based; summary of the method: as §1
T4 sequence (whole entry): T2 sequence (P08173 whole entry)

Cytochrome P450 1A2 = molecular target: T5, Cytochrome P450 1A2 (Homo sapiens, UniProt P05177); assay: Inhibition of CYP1A2 (unknown origin); type: ADME
T5 sequence (P05177 whole entry): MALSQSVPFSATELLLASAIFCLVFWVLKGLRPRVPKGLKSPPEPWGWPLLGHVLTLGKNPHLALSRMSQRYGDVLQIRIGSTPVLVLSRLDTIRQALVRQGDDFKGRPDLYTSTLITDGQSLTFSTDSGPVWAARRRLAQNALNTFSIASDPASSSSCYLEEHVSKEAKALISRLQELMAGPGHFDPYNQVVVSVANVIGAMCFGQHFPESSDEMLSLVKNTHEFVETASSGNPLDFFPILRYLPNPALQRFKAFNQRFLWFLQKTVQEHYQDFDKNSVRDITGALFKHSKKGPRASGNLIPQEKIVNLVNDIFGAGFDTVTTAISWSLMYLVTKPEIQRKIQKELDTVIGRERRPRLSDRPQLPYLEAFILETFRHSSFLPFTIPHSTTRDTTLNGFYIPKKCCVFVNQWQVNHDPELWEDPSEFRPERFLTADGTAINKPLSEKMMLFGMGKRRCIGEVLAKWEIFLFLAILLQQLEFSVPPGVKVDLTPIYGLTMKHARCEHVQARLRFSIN

[7] = Fraction unbound in rat plasma; type: ADME, cell-free; summary of the method: as §2
[8] = Selectivity ratio of EC50 for rat M4 receptor expressed in CHO cells co-expressing Gqi5 protein to EC50 for human M4 receptor expressed in CHO cells co-expressing Gqi5 protein; type: cell-based

Structure (SMILES)	EC50 [1] [nM]	EC50 ([2]; read-out: EC50) [nM]	fraction unbound [3]	%max [4] [%]	Kp at 0.25 h [5]	inhibition (INH) (Cytochrome P450)	%max [6] [%]	inhibition (INH) (Cytochrome P450 1A2)	fraction unbound [7]	EC50 ([2]; read-out: pEC50 (converted)) [nM]	Ratio EC50 [8]
Cc1nnc2sc(C(O)c3cccnc3)c(N)c2c1C (centres undefined)	> 10000	> 10000	–	–	–	–	–	–	–	–	–
Cc1nnc2sc(C(O)c3ccncc3)c(N)c2c1C (centres undefined)	> 10000	> 10000	–	–	–	–	–	–	–	–	–
COc1ccc(C(O)c2sc3nc(C)cc(C)c3c2N)cc1 (centres undefined)	> 10000	> 10000	–	–	–	–	–	–	–	–	–
Nc1c(C(O)c2ccncc2)sc2nc(O)c3c(c12)CCCC3 (centres undefined)	> 10000	> 10000	–	–	–	–	–	–	–	–	–
Cc1cc(C)c2c(N)c(C(=O)c3ccccc3)sc2n1	1500	891	0.005 to 0.18	46	0.83 to 6.95	Not Active	47	Active	0.005 to 0.18	–	–
COc1ccc(C(=O)c2sc3nnc(C)c(C)c3c2N)cc1	1450	646	0.005 to 0.18	70	0.83 to 6.95	Not Active	63	Active	0.005 to 0.18	–	–
Nc1c(C(O)c2ccncc2)sc2nc(OCc3ccncc3)c3c(c12)CCC3 (centres undefined)	> 10000	> 10000	–	–	–	–	–	–	–	–	–
Cc1nnc2sc(C(O)c3ccccc3)c(N)c2c1C (centres undefined)	> 10000	> 10000	–	–	–	–	–	–	–	–	–
Cc1nc2sc(C(=O)c3ccccc3)c(N)c2c(C)c1Cl	692	372	0.005 to 0.18	43	–	Not Active	45	Active	0.005 to 0.18	–	–
Nc1c(C(=O)c2ccncc2)sc2nc(OCc3ccncc3)c3c(c12)CCC3	1230	295	0.005 to 0.18	–	0.83 to 6.95	Not Active	–	Active	0.005 to 0.18	–	–
Cc1nnc2sc(C(=O)c3ccccc3)c(N)c2c1C	166	102	0.005 to 0.18	67	–	Not Active	76	Active	0.005 to 0.18	–	–
Cc1nnc2sc(C(O)c3ccc(F)cc3F)c(N)c2c1C (centres undefined)	> 10000	> 10000	–	–	–	–	–	–	–	–	–
Nc1c(C(O)c2ccncc2)sc2nc(OCCN3CCOCC3)c3c(c12)CCC3 (centres undefined)	> 10000	> 10000	–	–	–	–	–	–	–	–	–
Cc1cc(C)c2c(N)c(C(=O)CCc3ccncc3)sc2n1	540	479	–	67.9	11	–	59.1	–	–	–	–
Cc1cc(C)c2c(N)c(C(=O)c3ccc(F)c(Cl)c3)sc2n1	195	240	0.005 to 0.18	41	0.83 to 6.95	Not Active	45	Active	0.005 to 0.18	–	–
Cc1nnc2sc(C(=O)c3ccncc3)c(N)c2c1C	3550	891	0.005 to 0.18	68	–	Not Active	76	Active	0.005 to 0.18	–	–

Structure (SMILES)	EC50 [1] [nM]	EC50 ([2]; read-out: EC50) [nM]	fraction unbound [3]	%max [4] [%]	Kp at 0.25 h [5]	inhibition (INH) (Cytochrome P450)	%max [6] [%]	inhibition (INH) (Cytochrome P450 1A2)	fraction unbound [7]	EC50 ([2]; read-out: pEC50 (converted)) [nM]	Ratio EC50 [8]
Cc1nc2sc(C(O)c3cccnc3)c(N)c2c(C)c1Cl (centres undefined)	> 10000	> 10000	–	–	–	–	–	–	–	–	–
Cc1nc2sc(C(O)c3ccccc3)c(N)c2c(C)c1Cl (centres undefined)	> 10000	> 10000	–	–	–	–	–	–	–	–	–
COc1ccc(C(O)c2sc3nnc(C)c(C)c3c2N)cc1 (centres undefined)	> 10000	> 10000	–	–	–	–	–	–	–	–	–
Cc1cc(C)c2c(N)c(C(O)c3ccc(F)cc3F)sc2n1 (centres undefined)	> 10000	> 10000	–	–	–	–	–	–	–	–	–
COc1ccc(CCC(=O)c2sc3nnc(C)c(C)c3c2N)cc1F	254	380	–	77.2	11	–	69.1	–	–	–	–
Cc1nnc2sc(C(=O)c3cccnc3)c(N)c2c1C	417	105	0.005 to 0.18	95	0.83 to 6.95	Not Active	74	Active	0.005 to 0.18	–	–
Cc1nnc2sc(C(=O)c3ccc(F)cc3F)c(N)c2c1C	380	331	0.005 to 0.18	66	0.83 to 6.95	Not Active	55	Active	0.005 to 0.18	–	–
Cc1nc2sc(C(=O)c3cccnc3)c(N)c2c(C)c1Cl	417	105	0.005 to 0.18	95	0.83 to 6.95	Not Active	74	Active	0.005 to 0.18	–	–
Cc1cc(C)c2c(N)c(C(O)c3ccc(O)cc3)sc2n1 (centres undefined)	> 10000	> 10000	–	–	–	–	–	–	–	–	–
Cc1cc(C)c2c(N)c(C(O)c3ccc(F)c(Cl)c3)sc2n1 (centres undefined)	> 10000	> 10000	–	–	–	–	–	–	–	–	–
Nc1c(C(=O)c2ccncc2)sc2nc(O)c3c(c12)CCCC3	182	37	0.005 to 0.18	52.7	0.83 to 6.95	Not Active	63.8	Active	0.005 to 0.18	75.9	–
Cc1cc(C)c2c(N)c(C(O)c3ccccc3)sc2n1 (centres undefined)	> 10000	> 10000	–	–	–	–	–	–	–	–	–
Cc1cc(C)c2c(N)c(C(=O)c3ccc(O)cc3)sc2n1	380	355	0.005 to 0.18	73	0.83 to 6.95	Not Active	70	Active	0.005 to 0.18	–	–
COc1ccc(C(=O)c2sc3nc(C)cc(C)c3c2N)cc1	490	479	0.005 to 0.18	54	0.83 to 6.95	Not Active	48	Active	0.005 to 0.18	–	–
Cc1cc(C)c2c(N)c(C(=O)c3ccc(F)cc3F)sc2n1	3980	562	0.005 to 0.18	35	0.83 to 6.95	Not Active	39	Active	0.005 to 0.18	–	4 to 7
Nc1c(C(=O)c2ccncc2)sc2nc(OCCN3CCOCC3)c3c(c12)CCC3	417	76	0.005 to 0.18	–	–	Not Active	–	Active	0.005 to 0.18	–	–
